Measured values from ChEMBL document CHEMBL1124180, “Asymmetric synthesis and properties of the enantiomers of the antibacterial agent 7-(3-aminopyrrolidin-1-yl)-1-(2,4-difluorophenyl)-1,4-dihydro-6- fluoro-4-oxo-1,8-naphthyridine-3-carboxylic acid hydrochloride” (J Med Chem, 1988).

Tests used:
Staphylococcus aureus [1] = assay: In vitro activity against Staphylococcus aureus(CMX 553); assay type: functional
Procedure, shortened: (§1)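 MIC determined by agar dilution on brain-heart infusion agar under aerobic conditions.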

Staphylococcus aureus [2] = assay: In vitro activity against Staphylococcus aureus(45); assay type: functional; procedure, shortened: as §1
Mus musculus [3] = assay: In vivo activity against Escherichia coli Juhl(100X LD50), when administered sc(each compound tested at 3 doses with 10 animals); assay type: functional
Procedure, shortened: (§2)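 Mice were challenged intraperitoneally with the organism. The compound was given subcutaneously as a total dose split into equal portions at 1 and 5 h post-infection. Three doses were used, with 10 animals per dose.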

Streptococcus pyogenes [4] = assay: In vitro activity against Streptococcus pyogenes (EES61); assay type: functional; procedure, shortened: as §1
Bacteroides fragilis [5] = assay: In vitro activity against Bacteroides fragilis (105AT25285); assay type: functional
Procedure, shortened: (§3)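 MIC determined under anaerobic conditions on Wilkins-Chalgren agar.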

[6] = test system: Peptostreptococcus anaerobius; assay: In vitro activity against Peptostreptococcus anaerobius (ATCC 27337); assay type: functional; procedure, shortened: as §3
Mus musculus [7] = assay: In vivo activity against Pseudomonas aeruginosa A5007 (100X LD50), administered sc( each compound tested at 3 doses with 10 animals); assay type: functional; procedure, shortened: as §2
Parvimonas micra = assay: In vitro activity against Peptostreptococcus micros (ATCC 33270); assay type: functional; procedure, shortened: as §3
Mus musculus [8] = assay: In vivo activity against Staphylococcus aureus NCTC 10649, administered sc ( each compound tested at 3 doses with 10 animals); assay type: functional; procedure, shortened: as §2
Bacteroides fragilis [9] = assay: In vitro activity against Bacteroides fragilis (784); assay type: functional; procedure, shortened: as §3
[10] = Solubility in aqueous media urine, pH 6.3; assay type: physicochemical; details: read-out: S
Bacteroides fragilis [11] = assay: In vitro activity against Bacteroides fragilis (UC-2); assay type: functional; procedure, shortened: as §3
[12] = test system: Bacteroides thetaiotaomicron; assay: In vitro activity against Bacteroides thetaiotaomicron (ATCC 29741); assay type: functional; procedure, shortened: as §3
Enterococcus faecium = assay: In vitro activity against Enterococcus faecium (ATCC 8043).; assay type: functional; procedure, shortened: as §1
Cutibacterium acnes = assay: In vitro activity against Propionibacterium acnes (132); assay type: functional; procedure, shortened: as §3
Streptococcus pyogenes [13] = assay: In vitro activity against Streptococcus pyogenes (2548 INDUC).; assay type: functional; procedure, shortened: as §1
[14] = test system: Prevotella melaninogenica; assay: In vitro activity against Bacteroides melaninogenicus (ATCC 25845).; assay type: functional; procedure, shortened: as §3
Clostridium perfringens = assay: In vitro activity against Clostridium perfringens (104AT13124); assay type: functional
Procedure, shortened: (§4)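 MIC for anaerobic bacteria, measured on Wilkins-Chalgren agar.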

[15] = test system: Staphylococcus epidermidis; assay: In vitro activity against Staphylococcus epidermidis (3519); assay type: functional; procedure, shortened: as §1
Staphylococcus aureus [16] = assay: In vitro activity against Staphylococcus aureus (A5177); assay type: functional; procedure, shortened: as §1
Prevotella disiens = assay: In vitro activity against Bacteroides disiens (ATCC 29426); assay type: functional; procedure, shortened: as §3
Escherichia coli [17] = assay: In vitro activity against Escherichia coli (KNK437); assay type: functional
Procedure, shortened: (§5)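 MIC for aerobic bacteria, measured on brain-heart infusion agar.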

Micrococcus luteus [18] = assay: In vitro activity against Micrococcus luteus (ATCC 4698); assay type: functional; procedure, shortened: as §1
Staphylococcus aureus [19] = assay: In vitro activity against Staphylococcus aureus(CMX 503A); assay type: functional; procedure, shortened: as §1
Peptostreptococcus sp. = assay: In vitro activity against Peptostreptococcus sp.(TB-11); assay type: functional, peptostreptococcus s; procedure, shortened: as §4
Pseudomonas aeruginosa = assay: In vitro activity against Pseudomonas aeruginosa (K799/WT).; assay type: functional; procedure, shortened: as §1
Mus musculus [20] = assay: In vivo activity against Pseudomonas aeruginosa A5007 (100X LD50), administered po( each compound tested at 3 doses with 10 animals); assay type: functional
Procedure, shortened: (§6)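 Mice were challenged intraperitoneally with the organism. The compound was given orally as a total dose split into equal portions at 1 and 5 h post-infection. Three doses were used, with 10 animals per dose.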

Mus musculus [21] = assay: In vivo activity against Escherichia coli Juhl(100X LD50), when administered po(each compound tested at 3 doses with 10 animals); assay type: functional; procedure, shortened: as §6
Escherichia coli [22] = assay: In vitro activity against Escherichia coli (SS).; assay type: functional; procedure, shortened: as §5
Phocaeicola vulgatus = assay: In vitro activity against Bacteroides vulgatus(792); assay type: functional; procedure, shortened: as §3
Fusobacterium nucleatum = assay: In vitro activity against Fusobacterium nucleatum (ATCC 25586); assay type: functional; procedure, shortened: as §3
Staphylococcus aureus [23] = assay: In vitro activity against Staphylococcus aureus(45 RAR2); assay type: functional; procedure, shortened: as §1
Thomasclavelia ramosa = assay: In vitro activity against Clostridium romosum (7); assay type: functional
Micrococcus luteus [24] = assay: In vitro activity against Micrococcus luteus (ATCC 9341); assay type: functional; procedure, shortened: as §1
Clostridioides difficile = assay: In vitro activity against Clostridium difficile (ATCC 17857); assay type: functional
Providencia stuartii = assay: In vitro activity against Providencia stuartii (CMX 640); assay type: functional; procedure, shortened: as §1
Hoylesella loescheii = assay: In vitro activity against Bacteroides loescheii (ATCC 15930).; assay type: functional; procedure, shortened: as §3
Mus musculus [25] = assay: In vivo activity against Staphylococcus aureus NCTC 10649, administered po( each compound tested at 3 doses with 10 animals); assay type: functional; procedure, shortened: as §6

Q: Which MIC (Staphylococcus aureus [1]) does the source give for `Cl.N[C@H]1CCN(c2nc3c(cc2F)c(=O)c(C(=O)O)cn3-c2ccc(F)cc2F)C1` here?
A: The MIC was 0.05 µg/mL.

Q: What about the MIC (Staphylococcus aureus [2]) of the same molecule?
A: The MIC was 0.1 µg/mL.

Q: And the ED50 (Mus musculus [3])?
A: Its ED50 is 0.2 mg/kg.

Q: And the MIC (Streptococcus pyogenes [4])?
A: Its MIC is 0.1 µg/mL.

Q: What about the MIC (Bacteroides fragilis [5]) of the same molecule?
A: The MIC was 0.25 µg/mL.

Q: What about the MIC [6] of the same molecule?
A: Its MIC is 0.12 µg/mL.

Q: What about the ED50 (Mus musculus [7]) of the same molecule?
A: The ED50 was 19.1 mg/kg.

Q: What about the MIC (Parvimonas micra) of the same molecule?
A: The MIC was 0.06 µg/mL.

Q: What about the ED50 (Mus musculus [8]) of the same molecule?
A: Its ED50 is 0.4 mg/kg.

Q: What about the MIC (Bacteroides fragilis [9]) of the same molecule?
A: The MIC was 0.25 µg/mL.

Q: And the solubility [10]?
A: Its solubility is 20.7 µg/mL.

Q: What about the MIC (Bacteroides fragilis [11]) of the same molecule?
A: The MIC was 0.25 µg/mL.

Q: What about the MIC [12] of the same molecule?
A: The MIC was 0.5 µg/mL.

Q: What about the MIC (Enterococcus faecium) of the same molecule?
A: Its MIC is 0.1 µg/mL.

Q: What about the MIC (Cutibacterium acnes) of the same molecule?
A: Its MIC is 2 µg/mL.

Q: What about the MIC (Streptococcus pyogenes [13]) of the same molecule?
A: Its MIC is 0.1 µg/mL.

Q: And the MIC [14]?
A: The MIC was 0.5 µg/mL.

Q: What about the MIC (Clostridium perfringens) of the same molecule?
A: Its MIC is 0.12 µg/mL.

Q: What about the MIC [15] of the same molecule?
A: Its MIC is 0.05 µg/mL.

Q: And the MIC (Staphylococcus aureus [16])?
A: Its MIC is 0.05 µg/mL.

Q: What about the MIC (Prevotella disiens) of the same molecule?
A: Its MIC is 1 µg/mL.

Q: What about the MIC (Escherichia coli [17]) of the same molecule?
A: Its MIC is 0.1 µg/mL.

Q: What about the MIC (Micrococcus luteus [18]) of the same molecule?
A: The MIC was 0.78 µg/mL.

Q: What about the MIC (Staphylococcus aureus [19]) of the same molecule?
A: Its MIC is 0.05 µg/mL.

Q: What about the MIC (Peptostreptococcus sp.) of the same molecule?
A: Its MIC is 0.25 µg/mL.

Q: And the MIC (Pseudomonas aeruginosa)?
A: Its MIC is 0.1 µg/mL.

Q: And the ED50 (Mus musculus [20])?
A: Its ED50 is 11.5 mg/kg.

Q: What about the ED50 (Mus musculus [21]) of the same molecule?
A: Its ED50 is 0.8 mg/kg.

Q: What about the MIC (Escherichia coli [22]) of the same molecule?
A: Its MIC is 0.002 µg/mL.

Q: And the MIC (Phocaeicola vulgatus)?
A: Its MIC is 0.5 µg/mL.

Q: And the MIC (Fusobacterium nucleatum)?
A: The MIC was 0.25 µg/mL.

Q: And the MIC (Staphylococcus aureus [23])?
A: Its MIC is 0.05 µg/mL.

Q: And the MIC (Thomasclavelia ramosa)?
A: Its MIC is 0.5 µg/mL.

Q: And the MIC (Micrococcus luteus [24])?
A: The MIC was 0.78 µg/mL.

Q: And the MIC (Clostridioides difficile)?
A: The MIC was 1 µg/mL.

Q: What about the MIC (Providencia stuartii) of the same molecule?
A: Its MIC is 1.56 µg/mL.

Q: And the MIC (Hoylesella loescheii)?
A: Its MIC is 1 µg/mL.

Q: And the ED50 (Mus musculus [25])?
A: Its ED50 is 0.8 mg/kg.
